# TNAP inh hi DEA – inhibitors of human TNAP at high phosphate acceptor concentration; P05186; purified TNAP, CDP-star luminescence, 1 M DEA; inhibition, % at 20 µM; 200,000 compounds, 0.03% hits; AID 1135;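 active = over 50% inhibition of tissue-nonspecific alkaline phosphatase at 20 µM in the single-dose screen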;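 also: plate controls were DMSO wells for no effect and EDTA-quenched wells as full inhibition for full effect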
# PMI act hi M6P – PMI (human) activation, high substrate | P34949 | coupled PMI enzyme assay, resazurin fluorescence, 20 min; active compounds read high; 1 = untreated enzyme, 0 = substrate-free blank | activation factor at 20 µM | 190,000 compounds, 0.34% hits;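 active = activation factor of 2 or more at 20 µM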
# Target sequence (P34949 whole entry, looked up): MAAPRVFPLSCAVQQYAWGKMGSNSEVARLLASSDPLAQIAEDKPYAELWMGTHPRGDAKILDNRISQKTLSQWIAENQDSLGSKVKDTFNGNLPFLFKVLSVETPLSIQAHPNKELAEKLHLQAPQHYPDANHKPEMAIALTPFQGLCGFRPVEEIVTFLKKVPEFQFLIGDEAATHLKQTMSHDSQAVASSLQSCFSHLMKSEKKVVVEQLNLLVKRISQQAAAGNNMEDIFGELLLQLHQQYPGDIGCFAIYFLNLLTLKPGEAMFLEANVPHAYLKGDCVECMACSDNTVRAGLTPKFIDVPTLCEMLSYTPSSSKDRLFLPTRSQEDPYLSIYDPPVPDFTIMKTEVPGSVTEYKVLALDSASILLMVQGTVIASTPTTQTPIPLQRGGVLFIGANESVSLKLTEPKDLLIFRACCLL
#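 Test system: human phosphomannose isomerase with PGI, G6PDH, diaphorase coupling enzymes; amount: 15 ng/mL PMI; incubation: enzyme reaction with compound 20 min at room temperature; technique: resorufin fluorescence (Ex 544/Em 590 nm) from resazurin via diaphorase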
# PMI activator – increases human mannose-6-phosphate isomerase activity. P34949. purified human PMI, coupled resazurin fluorescence, 20 min; active compounds read high; 1 = vehicle control, 0 substrate-free wells. activation factor at 20 µM. 190,000 compounds, 0.005% hits;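 active = activation factor of 2 or more at 20 µM, relative to plate controls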
# TNAP inh noacc – inhibitors of human TNAP without phosphate acceptor; purified TNAP, CDP-star luminescence, 30 min; 200,000 compounds, 0.26% hits; inhibition, % at 20 µM; P05186;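 active = tissue-nonspecific alkaline phosphatase inhibition above about 50% at 20 µM in the single-dose screen, limit read from the data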;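 also: 0% = DMSO negative control and 100% = EDTA positive control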
# TNAP act hiacc – activators of human TNAP at high phosphate acceptor concentration; activation factor at 20 µM; 200,000 tested, under 10 active; P05186; purified TNAP, CDP-star luminescence, 1 M DEA, 30 min; active compounds read high; 0 = EDTA background, 1 = DMSO-only activity;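 active = activation factor at least 2 at 20 µM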
#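 system = human TNAP | amount = enzyme diluted 1/800 final | reagent = 100 µM CDP-star substrate | signal = luminescent substrate turnover signal | dosing = one dose, 20 µM | benchmarks = EDTA negative control, DMSO positive control | measure = activation factor | timing = 30 min reaction, room temperature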
# Active calls of the source: *. Shown are actives, neighbours in structure and some others; about 0.64% of the full set was active somewhere.
SMILES,TNAP inh hi DEA,PMI act hi M6P,PMI activator,TNAP inh noacc,TNAP act hiacc
Nc1nc(SCC(=O)N2CCCC2)[nH]c(=O)c1-c1ccccc1,-3,1,1,-8,1
CC1N(O)C(c2ccc(Cl)cc2Cl)N(O)C1(C)C (configuration not stated),-2,2*,1.8,-2,1
Cc1ccc(NC(=O)C2OCCc3ccccc32)cc1Cl (configuration not stated),-5,1,1,-5,1.1
CCOC(=O)c1cc(NC(=O)Nc2cc(C)ccn2)c(C)nc1C,9,1.2,1.1,7,0.9
CCCCCCCCCCSc1n[nH]c(NC(C)=O)n1,2,1.1,1,-74,1
Cc1[nH]c2ccccc2c1SCC(=O)N1CCCCCC1,-5,1,0.9,-11,1.1
COc1ccc(-c2cc(-c3cc(C)ccc3O)[nH]n2)cc1,-6,0.9,0.9,-30,1.1
COc1ccccc1N1CCN(C(=O)CSc2nc3ncnc(N)c3[nH]2)CC1,-6,1.1,1,60*,1.1
CCCSc1n[nH]c(NC(C)=O)n1,-1,1,1,96*,1
CC(C)(C)C1CCC(=NNC(=S)NCc2ccccc2)CC1 (configuration not stated),0,2*,1.8,-10,1
COc1ccc(OC)c(NC(=O)N2CCCC(C(=O)c3ccccc3OC)C2)c1 (configuration not stated),-4,0.7,0.9,-6,1
O=C1CC(c2ccc(F)cc2)Sc2nc(C34CC5CC(CC(C5)C3)C4)nn21 (configuration not stated),-4,0.9,0.8,86*,1
COc1ccc(-c2cc(-c3ccc(OC)cc3)[nH]n2)cc1,-9,0.9,1,66*,1.1
O=C(c1ccccc1)N1CN2CN(C(=O)c3ccccc3)CC([N+](=O)[O-])(C2)C1,3,1,0.9,3,1
CC/C(=C/c1sc2ccccc2[n+]1CC)SC,-4,2*,1.7,-16,1
Cc1ccc(N/N=C/c2c(O)cc(C)oc2=O)cc1,-4,2.2*,1.4,-9,1
COc1ccc(-c2[nH]nc3oc(=O)cc(C)c23)cc1,8,0.9,0.9,90*,0.9
CN(CC(=O)Nc1ccc(N2CCOCC2)cc1)CC(=O)Nc1ccccc1C#N,-3,1,1,50*,1
CONC(=O)C1CCN(C(=O)OCc2ccccc2)CC1,-1,0.9,0.9,1,1
Cc1ccccc1N/C(=C(/C(Cl)=C(Cl)Cl)[N+](=O)[O-])n1nnc2ccccc21,0,2.2*,1.6,-3,1
CCOC(=O)C1CCN(Cc2c(O)c3ccccc3oc2=O)CC1,-3,0.8,0.9,-12,1
COc1ccc(OC)c(S(=O)(=O)N2CCC(C(=O)N3CCOCC3)CC2)c1,-2,0.9,0.9,-5,1
O=C1OCC2=C1C(c1ccc(F)cc1)CC(=O)N2c1ccccc1 (configuration not stated),-4,1,1,-12,1
O=C(Nc1ccc(C(=O)N2CCOCC2)cc1)c1cccs1,-9,1.2,1.1,-6,1.1
CSCc1cc(N2CCOCC2)nc(SCc2ccc(Cl)c(Cl)c2)n1,-3,2*,1.2,-5,1
C/C(=N\Nc1ccccc1)c1c(O)cc(C)oc1=O,-2,2.6*,1.9,-4,1
O=C(CN1C(=O)NC2NC(=O)NC21)N/N=C/c1ccccc1F (configuration not stated),0,1,1,-8,1
O=c1cc(-c2ccc(O)c(O)c2)oc2c(C3O[C@H](CO)[C@@H](O)[C@H](O)[C@H]3O)c(O)cc(O)c12 (some centres not stated),16,0.9,0.5,53*,0.8
COc1cc(OC)cc(-c2cc(N3C(=O)Nc4ccccc4N3O)n[nH]2)c1,-2,1,0.9,-19,1
N#CCCN/N=C(/Cc1nc2ccccc2[nH]1)c1ccc(Cl)cc1,0,1,0.9,-6,1
